Measured values from ChEMBL document CHEMBL1126834, “Chemistry, binding affinities, and behavioral properties of a new class of "antineophobic" mitochondrial DBI receptor complex (mDRC) ligands” (J Med Chem, 1993).

Key:
[1] = target: GABA-A receptor; anion channel; experiment: Inhibitory activity at GABA A receptor, measured by the ability to displace [3H]flumazenil from GABA A receptor in rat brain; type: tissue-based
[2] = target: GABA-A receptor; anion channel; experiment: Inhibitory activity at GABA A receptor, measured by the ability to displace [3H]GABA from GABA A receptor in rat brain; type: tissue-based
Translocator protein = Translocator protein (Rattus norvegicus, UniProt P16257); experiment: Binding affinity against mitochondrial DBI complex (peripheral benzodiazepine receptor) using primary cultures of glial cells
Chain of Translocator protein (P16257 whole entry, looked up): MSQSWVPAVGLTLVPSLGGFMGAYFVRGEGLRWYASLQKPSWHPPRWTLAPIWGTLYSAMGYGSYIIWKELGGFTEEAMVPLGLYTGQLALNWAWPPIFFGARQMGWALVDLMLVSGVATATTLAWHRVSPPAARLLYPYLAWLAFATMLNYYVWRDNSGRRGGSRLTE
Procedure, shortened: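 Glia from cerebella of 8-day-old Sprague–Dawley rat pups, trypsin-dissociated and grown 14 days (~95% astroglia). Cells lysed in 50 mM Hepes pH 7.4, 4 μg protein per tube. Incubated with [3H]4'-chlorodiazepam and competitor for 90 min at 4 °C, then filtered. Nonspecific binding defined with 10 μM 4'-chlorodiazepam. Triplicate competition curves; IC50 by nonlinear regression, converted to Ki (Bylund–Yamamura).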

Glutamate NMDA receptor = experiment: Inhibitory activity by measuring its ability to displace [3H]-MK-801 from glutamate(NMDA) receptor in rat brain; type: tissue-based
[3] = target: GABA-A receptor; anion channel; experiment: Inhibitory activity at GABA A receptor, measured by the ability to displace [35S]TBPS from GABA A receptor in rat brain; type: tissue-based
[4] = Inhibitory activity by measuring its ability to displace [3H]spiperone from dopamine or serotonin 5-HT-1 receptors in rat brain; type: tissue-based
[5] = target: GABA-A receptor; anion channel; experiment: Inhibitory activity at GABA A receptor, measured by the ability to displace [3H]zolpidem from GABA A receptor in rat brain; type: tissue-based
[6] = target: Serotonin 2 (5-HT2) receptor (Rattus norvegicus); experiment: Inhibitory activity by measuring its ability to displace [3H]ketanserin from serotonin receptor in rat brain
[7] = Inhibitory activity at GABA B receptor, measured by the ability to displace [3H]baclofen from GABA B receptor in rat brain; type: tissue-based
[8] = target: Adrenergic receptor alpha; experiment: Inhibitory activity by measuring its ability to displace [3H]WB-4101 from alpha-adrenergic receptor in rat brain; type: tissue-based
[9] = target: T1, Gastrin/cholecystokinin type B receptor (Rattus norvegicus, UniProt P30553); experiment: Inhibitory activity by measuring its ability to displace [3H]L-365260 from cholecystokinin receptor in rat brain; type: tissue-based
T1 sequence (P30553 whole entry): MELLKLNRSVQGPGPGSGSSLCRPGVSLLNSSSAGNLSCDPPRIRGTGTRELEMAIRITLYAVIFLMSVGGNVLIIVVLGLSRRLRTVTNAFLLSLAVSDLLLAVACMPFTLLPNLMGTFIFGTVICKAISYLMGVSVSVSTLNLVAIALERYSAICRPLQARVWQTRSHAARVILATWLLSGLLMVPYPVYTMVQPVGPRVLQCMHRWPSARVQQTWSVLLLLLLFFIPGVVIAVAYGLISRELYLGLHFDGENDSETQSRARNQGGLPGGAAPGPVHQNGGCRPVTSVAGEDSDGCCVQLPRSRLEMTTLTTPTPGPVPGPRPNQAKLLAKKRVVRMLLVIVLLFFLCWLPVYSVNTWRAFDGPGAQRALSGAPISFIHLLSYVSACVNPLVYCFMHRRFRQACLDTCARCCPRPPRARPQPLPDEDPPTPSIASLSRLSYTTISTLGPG

Adrenergic receptor beta = Adrenergic receptor beta (Rattus norvegicus, UniProt P18090+P10608+P26255); experiment: Inhibitory activity by measuring its ability to displace [125I]pindolol from beta-adrenergic receptor in rat brain; type: tissue-based
[10] = Tested for inhibitory activity by measuring its ability to displace [3H]AMPA from glutamate (non-NMDA) receptor in rat brain; type: tissue-based
Cannabinoid receptor 1 = Cannabinoid receptor 1 (Rattus norvegicus, UniProt P20272); experiment: Inhibitory activity, measured by displacement [3H]CP-55940 from cannabinoid receptor (CB1) in rat brain; type: tissue-based
Chain of Cannabinoid receptor 1 (P20272 whole entry): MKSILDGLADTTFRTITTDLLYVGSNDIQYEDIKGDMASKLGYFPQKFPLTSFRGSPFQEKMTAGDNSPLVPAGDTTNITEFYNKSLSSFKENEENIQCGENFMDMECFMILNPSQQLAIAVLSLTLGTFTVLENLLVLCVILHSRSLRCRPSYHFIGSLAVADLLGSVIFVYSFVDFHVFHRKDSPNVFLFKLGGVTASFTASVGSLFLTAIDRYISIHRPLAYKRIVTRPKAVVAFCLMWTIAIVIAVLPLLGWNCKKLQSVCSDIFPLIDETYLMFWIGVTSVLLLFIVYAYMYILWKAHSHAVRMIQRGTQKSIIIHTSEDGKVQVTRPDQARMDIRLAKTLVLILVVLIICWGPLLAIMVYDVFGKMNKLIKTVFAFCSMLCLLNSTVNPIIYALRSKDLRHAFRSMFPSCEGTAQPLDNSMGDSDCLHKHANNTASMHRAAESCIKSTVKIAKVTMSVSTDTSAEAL

Opioid receptor = Opioid receptor (Rattus norvegicus, UniProt P33533+P34975+P33535); experiment: Inhibition of [3H]naxolone binding to opiate receptors in rat brain; type: tissue-based
[11] = Inhibitory activity by measuring its ability to displace [3H]glycine from glycine receptor in rat brain; type: tissue-based
[12] = target: Adrenergic receptor alpha; experiment: Inhibitory activity by measuring its ability to displace [3H]clonidine from alpha-adrenergic receptor in rat brain; type: tissue-based
[13] = target: Sigma receptor (Rattus norvegicus); experiment: Tested for inhibitory activity by measuring its ability to displace [3H]3-PPP from sigma receptor in rat brain

| IC50 [1] | IC50 [2] | Ki (Translocator protein) | IC50 (Glutamate NMDA receptor) | IC50 [3] | IC50 [4] | IC50 [5] | IC50 [6] | IC50 [7] | IC50 [8] | IC50 [9] | IC50 (Adrenergic receptor beta) | IC50 [10] | IC50 (Cannabinoid receptor 1) | IC50 (Opioid receptor) | IC50 [11] | IC50 [12] | IC50 [13] | SMILES |
| --- | --- | --- | --- | --- | --- | --- | --- | --- | --- | --- | --- | --- | --- | --- | --- | --- | --- | --- |
| > 1000 nM | > 1000 nM | 3.9 nM | > 1000 nM | > 1000 nM | > 1000 nM | > 1000 nM | > 1000 nM | > 1000 nM | > 1000 nM | > 1000 nM | > 1000 nM | > 1000 nM | > 1000 nM | > 1000 nM | > 1000 nM | > 1000 nM | > 1000 nM | CCCN(CCC)C(=O)Cc1c(-c2ccc(Cl)cc2)[nH]c2ccc(Cl)cc12 |
| > 1000 nM | > 1000 nM | 202 nM | > 1000 nM | > 1000 nM | > 1000 nM | > 1000 nM | > 1000 nM | > 1000 nM | > 1000 nM | > 1000 nM | > 1000 nM | > 1000 nM | > 1000 nM | > 1000 nM | > 1000 nM | > 1000 nM | > 1000 nM | CCCN(CCC)C(=O)Cc1c(-c2ccccc2)[nH]c2cc(F)ccc12 |
| > 1000 nM | > 1000 nM | 216 nM | > 1000 nM | > 1000 nM | > 1000 nM | > 1000 nM | > 1000 nM | > 1000 nM | > 1000 nM | > 1000 nM | > 1000 nM | > 1000 nM | > 1000 nM | > 1000 nM | > 1000 nM | > 1000 nM | > 1000 nM | CCCN(CCC)C(=O)Cc1c(-c2ccc(Br)cc2)[nH]c2ccccc12 |
| > 1000 nM | > 1000 nM | 96 nM | > 1000 nM | > 1000 nM | > 1000 nM | > 1000 nM | > 1000 nM | > 1000 nM | > 1000 nM | > 1000 nM | > 1000 nM | > 1000 nM | > 1000 nM | > 1000 nM | > 1000 nM | > 1000 nM | > 1000 nM | CCCCCCNC(=O)Cc1c(-c2ccccc2)[nH]c2ccccc12 |
| > 1000 nM | > 1000 nM | 338 nM | > 1000 nM | > 1000 nM | > 1000 nM | > 1000 nM | – | > 1000 nM | > 1000 nM | > 1000 nM | > 1000 nM | > 1000 nM | > 1000 nM | – | > 1000 nM | > 1000 nM | – | O=C(Cc1c(-c2ccccc2)[nH]c2ccccc12)N1CCCC1 |
| > 1000 nM | > 1000 nM | 211 nM | > 1000 nM | > 1000 nM | > 1000 nM | > 1000 nM | – | > 1000 nM | > 1000 nM | > 1000 nM | > 1000 nM | > 1000 nM | > 1000 nM | – | > 1000 nM | > 1000 nM | – | CCCN(CCC)C(=O)Cc1c(-c2ccccc2)[nH]c2c(F)cccc12 |
| > 1000 nM | > 1000 nM | – | > 1000 nM | > 1000 nM | > 1000 nM | > 1000 nM | > 1000 nM | > 1000 nM | > 1000 nM | > 1000 nM | > 1000 nM | > 1000 nM | > 1000 nM | > 1000 nM | > 1000 nM | > 1000 nM | > 1000 nM | c1ccc(-c2[nH]c3ccccc3c2CC2=NCCN2)cc1 |
| > 1000 nM | > 1000 nM | 66 nM | > 1000 nM | > 1000 nM | > 1000 nM | > 1000 nM | – | > 1000 nM | > 1000 nM | > 1000 nM | > 1000 nM | > 1000 nM | > 1000 nM | – | > 1000 nM | > 1000 nM | – | CCCN(CCC)C(=O)Cc1c(-c2ccc(C)cc2)[nH]c2ccc(C)cc12 |
| > 1000 nM | > 1000 nM | 150 nM | > 1000 nM | > 1000 nM | > 1000 nM | > 1000 nM | – | > 1000 nM | > 1000 nM | > 1000 nM | > 1000 nM | > 1000 nM | > 1000 nM | – | > 1000 nM | > 1000 nM | – | Cc1ccc(-c2[nH]c3ccc(C)cc3c2CC(=O)N(C)C)cc1 |
| > 1000 nM | > 1000 nM | – | > 1000 nM | > 1000 nM | > 1000 nM | > 1000 nM | > 1000 nM | > 1000 nM | > 1000 nM | > 1000 nM | > 1000 nM | > 1000 nM | > 1000 nM | > 1000 nM | > 1000 nM | > 1000 nM | > 1000 nM | O=C1Cc2c(-c3ccccc3)[nH]c3cccc(c23)N1 |
| > 1000 nM | > 1000 nM | 304 nM | > 1000 nM | > 1000 nM | > 1000 nM | > 1000 nM | – | > 1000 nM | > 1000 nM | > 1000 nM | > 1000 nM | > 1000 nM | > 1000 nM | – | > 1000 nM | > 1000 nM | – | CCCN(CCC)C(=O)Cc1c(-c2cccs2)[nH]c2ccccc12 |
| > 1000 nM | > 1000 nM | > 1000 nM | > 1000 nM | > 1000 nM | > 1000 nM | > 1000 nM | – | > 1000 nM | > 1000 nM | > 1000 nM | > 1000 nM | > 1000 nM | > 1000 nM | – | > 1000 nM | > 1000 nM | – | CCCCCCN(CCCCCC)C(=S)Cc1c(-c2ccc(F)cc2)[nH]c2ccccc12 |
| > 1000 nM | > 1000 nM | 800 nM | > 1000 nM | > 1000 nM | > 1000 nM | > 1000 nM | – | > 1000 nM | > 1000 nM | > 1000 nM | > 1000 nM | > 1000 nM | > 1000 nM | – | > 1000 nM | > 1000 nM | – | CCCN(CCC)C(=O)C(C)c1c(-c2ccc(Cl)cc2)[nH]c2ccccc12 (stereo unspecified) |
| > 1000 nM | > 1000 nM | 156 nM | > 1000 nM | > 1000 nM | > 1000 nM | > 1000 nM | – | > 1000 nM | > 1000 nM | > 1000 nM | > 1000 nM | > 1000 nM | > 1000 nM | – | > 1000 nM | > 1000 nM | – | CCN(CC)C(=O)Cc1c(-c2ccccc2)[nH]c2ccccc12 |
